The target in experiment [1] is Sodium channel protein type 5 subunit alpha (Homo sapiens, UniProt Q14524). As to the kind of experiment: Inhibition of human Nav1.5 expressed in HEK293 cells assessed as inward peak current by ion-works quattro patch clamp electrophysiology method. The format is cell-based. The essentials:
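Stable HEK293 line expressing human NaV1.5, recorded by population patch clamp on the IonWorks Quattro.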

In experiment [2] the target is Sodium channel protein type 9 subunit alpha (Homo sapiens, UniProt Q15858). As to the kind of experiment: Inhibition of human Nav1.7 expressed in HEK293 cells assessed as inward peak current by ion-works quattro patch clamp electrophysiology method. The format is cell-based. Background: In patch-clamp work, channel activity is measured electrically.
Sequence of Sodium channel protein type 9 subunit alpha (Q15858 whole entry): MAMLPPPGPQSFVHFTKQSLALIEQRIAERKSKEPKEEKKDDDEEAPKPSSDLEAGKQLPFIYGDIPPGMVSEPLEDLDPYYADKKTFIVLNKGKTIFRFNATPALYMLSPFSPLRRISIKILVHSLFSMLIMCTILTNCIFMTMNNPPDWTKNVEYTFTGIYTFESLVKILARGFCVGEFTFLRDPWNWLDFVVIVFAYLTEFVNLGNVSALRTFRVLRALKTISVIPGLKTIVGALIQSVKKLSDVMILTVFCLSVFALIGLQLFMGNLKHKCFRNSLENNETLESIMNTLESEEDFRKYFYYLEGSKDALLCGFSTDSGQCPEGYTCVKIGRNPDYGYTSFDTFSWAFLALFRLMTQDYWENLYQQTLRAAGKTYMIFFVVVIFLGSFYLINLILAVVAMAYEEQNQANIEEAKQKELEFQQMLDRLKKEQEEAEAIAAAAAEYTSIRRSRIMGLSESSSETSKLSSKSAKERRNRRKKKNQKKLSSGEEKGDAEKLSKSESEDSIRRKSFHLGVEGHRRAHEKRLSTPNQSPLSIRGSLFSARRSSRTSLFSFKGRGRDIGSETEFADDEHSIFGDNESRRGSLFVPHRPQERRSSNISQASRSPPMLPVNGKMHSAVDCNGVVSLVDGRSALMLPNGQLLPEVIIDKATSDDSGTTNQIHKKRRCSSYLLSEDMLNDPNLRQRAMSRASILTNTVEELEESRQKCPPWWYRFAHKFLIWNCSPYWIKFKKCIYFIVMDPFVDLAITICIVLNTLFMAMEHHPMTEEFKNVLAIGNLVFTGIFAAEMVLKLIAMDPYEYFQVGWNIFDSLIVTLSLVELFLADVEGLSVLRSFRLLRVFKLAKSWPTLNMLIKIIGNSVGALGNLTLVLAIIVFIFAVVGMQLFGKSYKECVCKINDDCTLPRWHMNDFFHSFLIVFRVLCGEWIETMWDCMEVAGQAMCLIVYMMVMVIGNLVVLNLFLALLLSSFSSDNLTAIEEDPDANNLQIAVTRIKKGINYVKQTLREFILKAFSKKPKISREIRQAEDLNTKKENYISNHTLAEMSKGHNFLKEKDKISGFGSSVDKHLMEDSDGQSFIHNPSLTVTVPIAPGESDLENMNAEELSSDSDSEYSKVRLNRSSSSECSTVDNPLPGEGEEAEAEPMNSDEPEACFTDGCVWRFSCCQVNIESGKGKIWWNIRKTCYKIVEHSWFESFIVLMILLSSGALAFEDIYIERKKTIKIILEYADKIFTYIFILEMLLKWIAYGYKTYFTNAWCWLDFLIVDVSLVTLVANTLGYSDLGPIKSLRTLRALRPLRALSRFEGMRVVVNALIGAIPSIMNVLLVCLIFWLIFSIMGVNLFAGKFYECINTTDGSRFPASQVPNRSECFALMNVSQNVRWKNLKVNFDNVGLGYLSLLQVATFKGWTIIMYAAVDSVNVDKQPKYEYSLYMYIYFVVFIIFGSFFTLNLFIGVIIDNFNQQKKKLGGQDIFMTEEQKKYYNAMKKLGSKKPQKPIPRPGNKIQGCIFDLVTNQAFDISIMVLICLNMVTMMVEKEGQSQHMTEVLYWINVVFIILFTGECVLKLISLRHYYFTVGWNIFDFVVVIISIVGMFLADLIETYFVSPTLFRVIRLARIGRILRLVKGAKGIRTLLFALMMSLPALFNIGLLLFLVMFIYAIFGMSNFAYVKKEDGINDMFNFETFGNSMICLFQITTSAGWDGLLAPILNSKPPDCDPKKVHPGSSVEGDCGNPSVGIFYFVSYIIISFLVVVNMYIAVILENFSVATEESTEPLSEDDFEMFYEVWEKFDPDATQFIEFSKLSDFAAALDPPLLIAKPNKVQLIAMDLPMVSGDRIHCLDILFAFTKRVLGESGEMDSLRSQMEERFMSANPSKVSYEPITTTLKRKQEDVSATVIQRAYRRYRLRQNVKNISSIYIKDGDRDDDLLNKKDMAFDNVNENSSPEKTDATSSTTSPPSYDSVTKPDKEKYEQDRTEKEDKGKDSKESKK

Structures are written as SMILES. Positions of bridges follow the written chain, without caps; N, C: chain ends. Non-standard residues stand in square brackets, D forms with d. Residues, ends and D or L forms follow the SMILES beside them. 1Nal = N[C@@H](Cc1cccc2ccccc12)C(=O)O Some results are limits rather than exact numbers.

Sequence of Sodium channel protein type 5 subunit alpha (Q14524 whole entry): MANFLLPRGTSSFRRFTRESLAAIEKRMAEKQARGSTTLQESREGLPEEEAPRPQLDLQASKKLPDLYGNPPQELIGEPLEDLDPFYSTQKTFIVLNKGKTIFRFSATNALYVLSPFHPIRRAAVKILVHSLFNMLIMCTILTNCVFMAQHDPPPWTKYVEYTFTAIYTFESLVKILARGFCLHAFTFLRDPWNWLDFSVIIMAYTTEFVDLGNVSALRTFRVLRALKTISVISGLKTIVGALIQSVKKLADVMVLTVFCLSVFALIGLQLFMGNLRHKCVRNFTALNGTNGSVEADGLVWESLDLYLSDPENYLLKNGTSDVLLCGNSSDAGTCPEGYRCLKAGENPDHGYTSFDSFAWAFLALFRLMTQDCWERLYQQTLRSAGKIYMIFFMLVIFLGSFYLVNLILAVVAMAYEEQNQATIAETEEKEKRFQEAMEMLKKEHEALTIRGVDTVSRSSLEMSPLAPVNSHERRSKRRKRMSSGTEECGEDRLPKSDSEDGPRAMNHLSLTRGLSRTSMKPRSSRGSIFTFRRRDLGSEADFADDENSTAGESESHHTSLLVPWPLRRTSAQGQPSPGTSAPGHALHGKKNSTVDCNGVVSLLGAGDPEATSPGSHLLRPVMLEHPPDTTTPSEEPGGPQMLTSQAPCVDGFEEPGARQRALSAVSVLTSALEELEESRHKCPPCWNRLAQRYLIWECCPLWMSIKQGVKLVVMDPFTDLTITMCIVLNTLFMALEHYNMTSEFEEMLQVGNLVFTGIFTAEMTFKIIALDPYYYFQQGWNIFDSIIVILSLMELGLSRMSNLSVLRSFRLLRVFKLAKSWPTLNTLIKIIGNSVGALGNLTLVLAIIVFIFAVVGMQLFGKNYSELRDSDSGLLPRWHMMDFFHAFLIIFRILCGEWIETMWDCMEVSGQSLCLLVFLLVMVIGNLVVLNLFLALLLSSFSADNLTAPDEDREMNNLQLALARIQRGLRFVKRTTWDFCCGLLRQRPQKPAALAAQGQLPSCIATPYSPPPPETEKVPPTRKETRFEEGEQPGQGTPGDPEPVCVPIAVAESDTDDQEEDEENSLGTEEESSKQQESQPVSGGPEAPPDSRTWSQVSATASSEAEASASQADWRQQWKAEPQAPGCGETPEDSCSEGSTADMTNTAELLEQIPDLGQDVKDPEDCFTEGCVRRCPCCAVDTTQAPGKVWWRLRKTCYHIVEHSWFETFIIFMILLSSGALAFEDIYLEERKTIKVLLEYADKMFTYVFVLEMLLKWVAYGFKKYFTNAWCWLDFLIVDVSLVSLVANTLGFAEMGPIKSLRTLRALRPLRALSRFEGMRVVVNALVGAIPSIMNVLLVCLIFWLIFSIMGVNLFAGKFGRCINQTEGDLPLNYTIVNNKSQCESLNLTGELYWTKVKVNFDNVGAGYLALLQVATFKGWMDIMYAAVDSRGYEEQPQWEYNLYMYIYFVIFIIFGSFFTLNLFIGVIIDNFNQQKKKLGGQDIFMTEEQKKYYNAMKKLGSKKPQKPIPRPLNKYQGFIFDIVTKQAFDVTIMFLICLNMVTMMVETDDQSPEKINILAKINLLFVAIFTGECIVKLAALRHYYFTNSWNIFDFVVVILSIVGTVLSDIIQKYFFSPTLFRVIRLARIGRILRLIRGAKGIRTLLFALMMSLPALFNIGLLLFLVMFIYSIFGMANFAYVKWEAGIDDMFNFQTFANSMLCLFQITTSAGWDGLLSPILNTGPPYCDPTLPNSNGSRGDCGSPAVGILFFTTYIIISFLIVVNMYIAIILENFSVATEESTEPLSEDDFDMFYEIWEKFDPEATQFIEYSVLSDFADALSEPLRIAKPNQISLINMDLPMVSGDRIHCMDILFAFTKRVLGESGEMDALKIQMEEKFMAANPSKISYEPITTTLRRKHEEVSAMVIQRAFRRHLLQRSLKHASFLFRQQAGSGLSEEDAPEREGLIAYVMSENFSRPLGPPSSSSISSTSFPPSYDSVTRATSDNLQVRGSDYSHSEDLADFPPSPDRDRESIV

A word on the IC50: it is the concentration at which inhibition is half-maximal. In the case of `CC[C@H](C)[C@@H]1NC(=O)[C@@H]2CSSC[C@@H]3NC(=O)[C@H](C(C)C)NC(=O)[C@H](CC(C)C)NC(=O)[C@H](CC(N)=O)NC(=O)[C@@H]4CCCN4C(=O)[C@H](CCCNC(=N)N)NC(=O)[C@H](CSSC[C@H](NC(=O)[C@@H](N)CC(=O)O)C(=O)N[C@@H](CC(C)C)C(=O)NCC(=O)N[C@@H](Cc4ccccc4)C(=O)N[C@@H](CCSC)C(=O)N[C@@H](CCCNC(=N)N)C(=O)N[C@@H](CCCNC(=N)N)C(=O)N2)NC(=O)[C@H](CSSC[C@@H](C(=O)N[C@@H](CCCCN)C(=O)N[C@@H](Cc2ccc(O)cc2)C(=O)N[C@H](C(=O)N[C@@H](Cc2ccccc2)C(N)=O)C(C)C)NC(=O)[C@H](Cc2c[nH]c4ccccc24)NC(=O)[C@H](CCCCN)NC(=O)[C@H](Cc2cnc[nH]2)NC(=O)[C@H]([C@@H](C)O)NC(=O)[C@H](CCCNC(=N)N)NC(=O)[C@H](CO)NC3=O)NC(=O)[C@H](CCCCN)NC(=O)[C@H](CC(=O)O)NC(=O)[C@H](CC(N)=O)NC(=O)[C@H](CC(=O)O)NC(=O)[C@@H]2CCCN2C1=O` (H-DCLGFMRRCIPDNDKCCRPNLVCSRTHKWCKYVF-NH2; disulfide 2-17, 9-23, 16-30), the figures for the IC50 in experiment [1] and in experiment [2] were above 5000 nM and 130 nM, respectively.
As for `CC[C@H](C)[C@@H]1NC(=O)[C@@H]2CSSC[C@@H]3NC(=O)[C@H](C(C)C)NC(=O)[C@H](CC(C)C)NC(=O)[C@H](CC(N)=O)NC(=O)[C@@H]4CCCN4C(=O)[C@H](CCCNC(=N)N)NC(=O)[C@H](CSSC[C@H](NC(=O)[C@@H](N)CC(=O)O)C(=O)N[C@@H](CC(C)C)C(=O)NCC(=O)N[C@@H](Cc4ccccc4)C(=O)N[C@@H](CCSC)C(=O)N[C@@H](CCCNC(=N)N)C(=O)N[C@@H](CCCCN)C(=O)N2)NC(=O)[C@H](CSSC[C@@H](C(=O)N[C@@H](CCCNC(=N)N)C(=O)N[C@@H](Cc2ccc(O)cc2)C(=O)N[C@H](C(=O)N[C@@H](Cc2ccccc2)C(N)=O)C(C)C)NC(=O)[C@H](Cc2c[nH]c4ccccc24)NC(=O)[C@H](CCCCN)NC(=O)[C@H](Cc2cnc[nH]2)NC(=O)[C@H]([C@@H](C)O)NC(=O)[C@H](CCCNC(=N)N)NC(=O)[C@H](CO)NC3=O)NC(=O)[C@H](CCCCN)NC(=O)[C@H](CC(=O)O)NC(=O)[C@H](CC(N)=O)NC(=O)[C@H](CC(=O)O)NC(=O)[C@@H]2CCCN2C1=O` (H-DCLGFMRKCIPDNDKCCRPNLVCSRTHKWCRYVF-NH2; disulfide 2-17, 9-23, 16-30), the values for the IC50 in experiment [1] and in experiment [2] were above 5000 nM and 950 nM, respectively.
Regarding `CC[C@H](C)[C@@H]1NC(=O)[C@@H]2CSSC[C@@H]3NC(=O)[C@H](C(C)C)NC(=O)[C@H](CC(C)C)NC(=O)[C@H](CC(N)=O)NC(=O)[C@@H]4CCCN4C(=O)[C@H](CCCNC(=N)N)NC(=O)[C@H](CSSC[C@H](NC(=O)[C@@H](N)CC(=O)O)C(=O)N[C@@H](CC(C)C)C(=O)NCC(=O)N[C@@H](Cc4ccccc4)C(=O)N[C@@H](CCSC)C(=O)N[C@@H](CCCNC(=N)N)C(=O)N[C@@H](CCCCN)C(=O)N2)NC(=O)[C@H](CSSC[C@@H](C(=O)N[C@@H](CCCCN)C(=O)N[C@@H](Cc2ccc(O)cc2)C(=O)N[C@H](C(=O)N[C@@H](Cc2ccccc2)C(N)=O)C(C)C)NC(=O)[C@H](Cc2c[nH]c4ccccc24)NC(=O)[C@H](CCCCN)NC(=O)[C@H](Cc2cnc[nH]2)NC(=O)[C@H]([C@@H](C)O)NC(=O)[C@H](CCCNC(=N)N)NC(=O)[C@H](CO)NC3=O)NC(=O)[C@H](CCCCN)NC(=O)[C@H](CC(=O)O)NC(=O)[C@H](CCCNC(=N)N)NC(=O)[C@H](CC(=O)O)NC(=O)[C@@H]2CCCN2C1=O` (H-DCLGFMRKCIPDRDKCCRPNLVCSRTHKWCKYVF-NH2; disulfide 2-17, 9-23, 16-30), the IC50 in experiment [1] is above 5000 nM; in experiment [2], 140 nM.
As to `CC[C@H](C)[C@@H]1NC(=O)[C@@H]2CSSC[C@@H]3NC(=O)[C@H](C(C)C)NC(=O)[C@H](CC(C)C)NC(=O)[C@H](CC(N)=O)NC(=O)[C@@H]4CCCN4C(=O)[C@H](CCCNC(=N)N)NC(=O)[C@H](CSSC[C@H](NC(=O)[C@@H](N)CC(=O)O)C(=O)N[C@@H](CC(C)C)C(=O)NCC(=O)N[C@@H](Cc4ccccc4)C(=O)N[C@@H](CCSC)C(=O)N[C@@H](CCCNC(=N)N)C(=O)N[C@@H](CCCCN)C(=O)N2)NC(=O)[C@H](CSSC[C@@H](C(=O)N[C@@H](CCCCN)C(=O)N[C@@H](Cc2ccc(O)cc2)C(=O)N[C@@H](Cc2cccc4ccccc24)C(=O)N[C@@H](Cc2ccccc2)C(N)=O)NC(=O)[C@H](Cc2c[nH]c4ccccc24)NC(=O)[C@H](CCCCN)NC(=O)[C@H](Cc2cnc[nH]2)NC(=O)[C@H]([C@@H](C)O)NC(=O)[C@H](CCCNC(=N)N)NC(=O)[C@H](CO)NC3=O)NC(=O)[C@H](CCCCN)NC(=O)[C@H](CC(=O)O)NC(=O)[C@H](CC(N)=O)NC(=O)[C@H](CC(=O)O)NC(=O)[C@@H]2CCCN2C1=O` (H-DCLGFMRKCIPDNDKCCRPNLVCSRTHKWCKY[1Nal]F-NH2; disulfide 2-17, 9-23, 16-30), the IC50 is above 5000 nM in experiment [1] and 70 nM in experiment [2].
Take `CC[C@H](C)[C@@H]1NC(=O)[C@H]2CSSC[C@H]3NC(=O)[C@H](C(C)C)NC(=O)[C@H](CC(C)C)NC(=O)[C@H](CC(N)=O)NC(=O)[C@@H]4CCCN4C(=O)[C@H](CCCNC(=N)N)NC(=O)[C@H](CSSC[C@H](NC(=O)[C@@H](N)CC(=O)O)C(=O)N[C@@H](CC(C)C)C(=O)NCC(=O)N[C@@H](Cc4ccccc4)C(=O)N[C@@H](CCSC)C(=O)N[C@@H](CCCNC(=N)N)C(=O)N[C@@H](CCCCN)C(=O)N2)NC(=O)[C@@H](CSSC[C@@H](C(=O)N[C@@H](CCCCN)C(=O)N[C@@H](Cc2ccc(O)cc2)C(=O)N[C@H](C(=O)N[C@@H](Cc2ccccc2)C(N)=O)C(C)C)NC(=O)[C@H](Cc2c[nH]c4ccccc24)NC(=O)[C@H](C)NC(=O)[C@H](Cc2cnc[nH]2)NC(=O)[C@H]([C@@H](C)O)NC(=O)[C@H](CCCNC(=N)N)NC(=O)[C@H](CO)NC3=O)NC(=O)[C@H](CCCCN)NC(=O)[C@H](CC(=O)O)NC(=O)[C@H](CC(N)=O)NC(=O)[C@H](CC(=O)O)NC(=O)[C@@H]2CCCN2C1=O`: the 50% inhibitory concentration (IC50) in experiment [1] was above 5000 nM; in experiment [2], 470 nM.
For the compound `CSCC[C@@H]1NC(=O)[C@H](Cc2ccccc2)NC(=O)CNC(=O)[C@H](CC(C)C)NC(=O)[C@@H](NC(=O)[C@@H](N)CC(=O)O)CSSC[C@@H]2NC(=O)[C@@H]3CSSC[C@@H](C(=O)N[C@@H](CCCCN)C(=O)N[C@@H](Cc4ccc(O)cc4)C(=O)N[C@H](C(=O)N[C@@H](Cc4ccccc4)C(N)=O)C(C)C)NC(=O)[C@H](Cc4c[nH]c5ccccc45)NC(=O)[C@H](CCCCN)NC(=O)[C@H](Cc4cnc[nH]4)NC(=O)[C@H]([C@@H](C)O)NC(=O)[C@H](CCCNC(=N)N)NC(=O)[C@H](CO)NC(=O)[C@H](CSSC[C@H](NC(=O)[C@H](CCCCN)NC(=O)[C@H](CCCNC(=N)N)NC1=O)C(=O)N[C@@H](CCCCN)C(=O)N1CCC[C@H]1C(=O)N[C@@H](CC(=O)O)C(=O)N[C@@H](CC(N)=O)C(=O)N[C@@H](CC(=O)O)C(=O)N[C@@H](CCCCN)C(=O)N3)NC(=O)[C@H](C(C)C)NC(=O)[C@H](CC(C)C)NC(=O)[C@H](CC(N)=O)NC(=O)[C@@H]1CCCN1C(=O)[C@H](CCCNC(=N)N)NC2=O` (H-DCLGFMRKCKPDNDKCCRPNLVCSRTHKWCKYVF-NH2; disulfide 2-17, 9-23, 16-30), the half-maximal inhibitory concentration (IC50) is above 5000 nM in experiment [1] and 230 nM in experiment [2].
Consider `CSCC[C@@H]1NC(=O)[C@H](Cc2ccccc2)NC(=O)CNC(=O)[C@H](CC(C)C)NC(=O)[C@@H](NC(=O)[C@@H](N)CC(=O)O)CSSC[C@@H]2NC(=O)[C@@H]3CSSC[C@@H](C(=O)N[C@@H](CCCCN)C(=O)N[C@@H](Cc4ccc(O)cc4)C(=O)N[C@H](C(=O)N[C@@H](Cc4ccccc4)C(N)=O)C(C)C)NC(=O)[C@H](Cc4c[nH]c5ccccc45)NC(=O)[C@H](CCCCN)NC(=O)[C@H](Cc4cnc[nH]4)NC(=O)[C@H]([C@@H](C)O)NC(=O)[C@H](CCCNC(=N)N)NC(=O)[C@H](CO)NC(=O)[C@H](CSSC[C@H](NC(=O)[C@H](CCCCN)NC(=O)[C@H](CCCNC(=N)N)NC1=O)C(=O)N[C@@H](Cc1cc4ccccc4[nH]1)C(=O)N1CCC[C@H]1C(=O)N[C@@H](CC(=O)O)C(=O)N[C@@H](CC(N)=O)C(=O)N[C@@H](CC(=O)O)C(=O)N[C@@H](CCCCN)C(=O)N3)NC(=O)[C@H](C(C)C)NC(=O)[C@H](CC(C)C)NC(=O)[C@H](CC(N)=O)NC(=O)[C@@H]1CCCN1C(=O)[C@H](CCCNC(=N)N)NC2=O`, for which the values for the IC50 in experiment [1] and in experiment [2] were above 5000 nM and 130 nM, respectively.
The corresponding values for `CC[C@H](C)[C@@H]1NC(=O)[C@@H]2CSSC[C@@H]3NC(=O)[C@H](C(C)C)NC(=O)[C@H](CC(C)C)NC(=O)[C@H](CC(N)=O)NC(=O)[C@@H]4CCCN4C(=O)[C@H](CCCNC(=N)N)NC(=O)[C@H](CSSC[C@H](NC(=O)[C@@H](N)CC(=O)O)C(=O)N[C@@H](CC(C)C)C(=O)NCC(=O)N[C@@H](Cc4ccccc4)C(=O)N[C@@H](CCSC)C(=O)N[C@@H](CCCNC(=N)N)C(=O)N[C@@H](CCCCN)C(=O)N2)NC(=O)[C@H](CSSC[C@@H](C(=O)N[C@@H](CCCCN)C(=O)N[C@@H](Cc2ccc(O)cc2)C(=O)N[C@H](C(=O)N[C@@H](CCCNC(=N)N)C(N)=O)C(C)C)NC(=O)[C@H](Cc2c[nH]c4ccccc24)NC(=O)[C@H](CCCCN)NC(=O)[C@H](Cc2cnc[nH]2)NC(=O)[C@H]([C@@H](C)O)NC(=O)[C@H](CCCNC(=N)N)NC(=O)[C@H](CO)NC3=O)NC(=O)[C@H](CCCCN)NC(=O)[C@H](CC(=O)O)NC(=O)[C@H](CC(N)=O)NC(=O)[C@H](CC(=O)O)NC(=O)[C@@H]2CCCN2C1=O` (H-DCLGFMRKCIPDNDKCCRPNLVCSRTHKWCKYVR-NH2; disulfide 2-17, 9-23, 16-30) are above 5000 nM and 2350 nM.

These data come from ChEMBL document CHEMBL3797186, “Single Residue Substitutions That Confer Voltage-Gated Sodium Ion Channel Subtype Selectivity in the NaV1.7 Inhibitory Peptide GpTx-1” (J Med Chem, 2016).
